Test results reported in ChEMBL document CHEMBL5303300, “EUbOPEN Chemogenomics Library - Multiplex” (2023).
Values joined by “and” are separate entries in the source; they are usually repeats but may differ in a detail not shown here. Identical values can stand only once.

Tested on: HEK-293T
Assay: Multiplex assay against HEK293T
Format: toxicity, cell-based
Conditions: human, number of replicates 2
In short: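 Four dyes were applied at seeding to live cells: Hoechst33342, BioTracker Green Microtubule Cytoskeleton Dye, MitoTracker Red and Annexin V Alexa Fluor 680. Imaging after compound addition used a CQ1 microscope at 37°C and 5% CO2. CellPathfinder machine-learning gating then sorted cells into Hoechst high-intensity objects or normal cells, normal cells into healthy, pyknosed or fragmented nuclei, and pyknosed cells into mitotic or apoptotic, with tubulin, mitochondrial-mass and membrane-permeability phenotypes given as per cents of healthy-nucleus cells.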

[1] = 12 h, 1 µM, compound concentration 1 uM
[2] = 12 h, 10 µM, compound concentration 10 uM
[3] = 24 h, 1 µM, compound concentration 1 uM
[4] = 24 h, 10 µM, compound concentration 10 uM
[5] = 48 h, 1 µM, compound concentration 1 uM
[6] = 48 h, 10 µM, compound concentration 10 uM

CCN1CCN(Cc2ccc(C(=O)Nc3ccc(C)c(Oc4ccc5c(c4)CC(=O)N5)c3)cc2C(F)(F)F)CC1.Cl.Cl
Population Apoptotic (%) [1]: 43% and 61%
Population Fragmented Nuclei (%) [1]: 3% and 7%
Population Healthy Nuclei (%) [1]: 83% and 79%
Population Hoechst High Intensity Objects (%) [1]: 6% and 8%
Population Membrane Permeable-Phenotype (%) [1]: 2%
Population Mitochondria Different-Phenotype (%) [1]: 24% and 20%
Population Mitotic Cells (%) [1]: 56% and 38%
Population Normal (%) [1]: 93% and 91%
Population Pyknosed Nuclei (%) [1]: 12% and 13%
Population Tubulin-Different-Phenotype (%) [1]: 64% and 61%
Total Cell Count [1]: 609 and 592
Population Apoptotic (%) [2]: 68% and 69%
Population Fragmented Nuclei (%) [2]: 6% and 5%
Population Healthy Nuclei (%) [2]: 80% and 81%
Population Hoechst High Intensity Objects (%) [2]: 12% and 10%
Population Membrane Permeable-Phenotype (%) [2]: 6% and 2%
Population Mitochondria Different-Phenotype (%) [2]: 30% and 42%
Population Mitotic Cells (%) [2]: 31% and 30%
Population Normal (%) [2]: 87% and 89%
Population Pyknosed Nuclei (%) [2]: 13% and 12%
Population Tubulin-Different-Phenotype (%) [2]: 96% and 95%
Total Cell Count [2]: 598 and 606
Population Apoptotic (%) [3]: 40% and 52%
Population Fragmented Nuclei (%) [3]: 4% and 3%
Population Healthy Nuclei (%) [3]: 88% and 89%
Population Hoechst High Intensity Objects (%) [3]: 7% and 8%
Population Membrane Permeable-Phenotype (%) [3]: 2%
Population Mitochondria Different-Phenotype (%) [3]: 9%
Population Mitotic Cells (%) [3]: 59% and 47%
Population Normal (%) [3]: 92% and 91%
Population Pyknosed Nuclei (%) [3]: 7% and 6%
Population Tubulin-Different-Phenotype (%) [3]: 45% and 47%
Total Cell Count [3]: 907 and 801
Population Apoptotic (%) [4]: 58% and 78%
Population Fragmented Nuclei (%) [4]: 7% and 5%
Population Healthy Nuclei (%) [4]: 78% and 81%
Population Hoechst High Intensity Objects (%) [4]: 15%
Population Membrane Permeable-Phenotype (%) [4]: 4% and 2%
Population Mitochondria Different-Phenotype (%) [4]: 40% and 44%
Population Mitotic Cells (%) [4]: 41% and 21%
Population Normal (%) [4]: 84%
Population Pyknosed Nuclei (%) [4]: 14% and 12%
Population Tubulin-Different-Phenotype (%) [4]: 97% and 95%
Total Cell Count [4]: 517 and 556
Population Apoptotic (%) [5]: 12% and 23%
Population Fragmented Nuclei (%) [5]: 10% and 6%
Population Healthy Nuclei (%) [5]: 85% and 87%
Population Hoechst High Intensity Objects (%) [5]: 9% and 8%
Population Membrane Permeable-Phenotype (%) [5]: 5% and 3%
Population Mitochondria Different-Phenotype (%) [5]: 0% and 1%
Population Mitotic Cells (%) [5]: 87% and 76%
Population Normal (%) [5]: 90% and 91%
Population Pyknosed Nuclei (%) [5]: 4% and 5%
Population Tubulin-Different-Phenotype (%) [5]: 22% and 28%
Total Cell Count [5]: 2293 and 1602
Population Apoptotic (%) [6]: 75%
Population Fragmented Nuclei (%) [6]: 10% and 14%
Population Healthy Nuclei (%) [6]: 76% and 73%
Population Hoechst High Intensity Objects (%) [6]: 14% and 17%
Population Membrane Permeable-Phenotype (%) [6]: 13% and 5%
Population Mitochondria Different-Phenotype (%) [6]: 12% and 13%
Population Mitotic Cells (%) [6]: 25%
Population Normal (%) [6]: 85% and 82%
Population Pyknosed Nuclei (%) [6]: 12%
Population Tubulin-Different-Phenotype (%) [6]: 94% and 93%
Total Cell Count [6]: 709 and 749

CN(C)CCN(Cc1ccc(-c2ccc(CNCCc3ccccc3)cc2)cc1)C(=O)CCC1CCCC1.Cl.Cl
Population Apoptotic (%) [1]: 45% and 51%
Population Fragmented Nuclei (%) [1]: 2% and 1%
Population Healthy Nuclei (%) [1]: 87% and 86%
Population Hoechst High Intensity Objects (%) [1]: 6% and 3%
Population Membrane Permeable-Phenotype (%) [1]: 2%
Population Mitochondria Different-Phenotype (%) [1]: 34% and 33%
Population Mitotic Cells (%) [1]: 54% and 48%
Population Normal (%) [1]: 93% and 96%
Population Pyknosed Nuclei (%) [1]: 9% and 11%
Population Tubulin-Different-Phenotype (%) [1]: 86% and 78%
Total Cell Count [1]: 835 and 591
Population Apoptotic (%) [2]: 61% and 57%
Population Fragmented Nuclei (%) [2]: 7% and 4%
Population Healthy Nuclei (%) [2]: 43% and 42%
Population Hoechst High Intensity Objects (%) [2]: 28% and 30%
Population Membrane Permeable-Phenotype (%) [2]: 4% and 1%
Population Mitochondria Different-Phenotype (%) [2]: 72% and 73%
Population Mitotic Cells (%) [2]: 38% and 42%
Population Normal (%) [2]: 71% and 69%
Population Pyknosed Nuclei (%) [2]: 48% and 52%
Population Tubulin-Different-Phenotype (%) [2]: 93% and 96%
Total Cell Count [2]: 396 and 358
Population Apoptotic (%) [3]: 36%
Population Fragmented Nuclei (%) [3]: 4% and 6%
Population Healthy Nuclei (%) [3]: 89% and 85%
Population Hoechst High Intensity Objects (%) [3]: 6% and 5%
Population Membrane Permeable-Phenotype (%) [3]: 1%
Population Mitochondria Different-Phenotype (%) [3]: 17% and 21%
Population Mitotic Cells (%) [3]: 63%
Population Normal (%) [3]: 93% and 94%
Population Pyknosed Nuclei (%) [3]: 6% and 7%
Population Tubulin-Different-Phenotype (%) [3]: 63% and 61%
Total Cell Count [3]: 1227 and 899
Population Apoptotic (%) [4]: 73%
Population Fragmented Nuclei (%) [4]: 5%
Population Healthy Nuclei (%) [4]: 42% and 36%
Population Hoechst High Intensity Objects (%) [4]: 31% and 39%
Population Membrane Permeable-Phenotype (%) [4]: 3% and 1%
Population Mitochondria Different-Phenotype (%) [4]: 80% and 84%
Population Mitotic Cells (%) [4]: 26%
Population Normal (%) [4]: 68% and 60%
Population Pyknosed Nuclei (%) [4]: 51% and 57%
Population Tubulin-Different-Phenotype (%) [4]: 89% and 95%
Total Cell Count [4]: 357 and 312
Population Apoptotic (%) [5]: 15% and 20%
Population Fragmented Nuclei (%) [5]: 12% and 9%
Population Healthy Nuclei (%) [5]: 84% and 86%
Population Hoechst High Intensity Objects (%) [5]: 8%
Population Membrane Permeable-Phenotype (%) [5]: 4% and 5%
Population Mitochondria Different-Phenotype (%) [5]: 0% and 2%
Population Mitotic Cells (%) [5]: 84% and 79%
Population Normal (%) [5]: 91%
Population Pyknosed Nuclei (%) [5]: 3% and 4%
Population Tubulin-Different-Phenotype (%) [5]: 21% and 25%
Total Cell Count [5]: 3014 and 1979
Population Apoptotic (%) [6]: 88% and 79%
Population Fragmented Nuclei (%) [6]: 9% and 5%
Population Healthy Nuclei (%) [6]: 30% and 28%
Population Hoechst High Intensity Objects (%) [6]: 33% and 40%
Population Membrane Permeable-Phenotype (%) [6]: 1% and 0%
Population Mitochondria Different-Phenotype (%) [6]: 82% and 91%
Population Mitotic Cells (%) [6]: 11% and 20%
Population Normal (%) [6]: 66% and 59%
Population Pyknosed Nuclei (%) [6]: 60% and 65%
Population Tubulin-Different-Phenotype (%) [6]: 84% and 93%
Total Cell Count [6]: 318 and 281
